Most compounds without a hit are left out; they make up all but 2.1% or so of the library.
Insulin prom inh: inhibitors of insulin promoter-driven GFP, primary screen, imaging, TRM-6 cells (human fetal islet line), eGFP reporter, cell count | inhibition, % at 2 µM | 130,000 compounds, 0.9% hits | reporter expression induced with tamoxifen;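 active = inhibition above the mean plus 3 SD, with well images judged a real hit on visual review, cut at about 60% in these data, passing the limit was not always enough; inconclusive = inhibition over the cutoff but images rejected on review; inactive = inhibition not above the cutoff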
Dynein transport: inhibitors of GR-EGFP nuclear translocation, primary screen, dynein cargo transport inhibitor project, imaging, high-content, 3617.4 mouse cells | test concentration mostly 20 µM; stimulated with dexamethasone, 1 µM; stronger effect = lower value | z-score, hits read low | 220,000 compounds, 0.47% hits;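 active = plate z-score of nuclear minus cytoplasmic receptor signal below a set negative limit, without overly bright fluorescence or cell loss, cut at about -3.5 in these data, passing the limit was not always enough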;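 also: z-score of nuclear minus cytoplasmic ring GR-EGFP intensity difference per well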
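Buffer or medium – tet-free medium with charcoal-stripped serum · Signal – automated 10x imaging of fixed Hoechst-stained cells · Also added – dexamethasone agonist, 1.0 µM final, for 30 min · Incubation – induction 48 h, compound 1 h, agonist 30 min · Read-out – GR-EGFP nuclear translocation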
Insulin prom up: insulin promoter activators in MIN6 cells, imaging, high-content screening, mouse beta cells; MIN6 insulin promoter-GFP reporter; stronger effect = higher value; z-score at 5 µM; 190,000 compounds, 0.3% hits;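 active = z-score above 3 at 5 µM with at least 500 cells counted in the well; inconclusive = wells under 500 cells, flagged as cytotoxic or low count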
PERK inh: block of dimerizer-induced PERK translation repression, primary screen, PERK inhibitor project, CHO PERK-DD cells, SEAP luminescence, HTS; 220,000 compounds, 0.17% hits; Eukaryotic translation initiation factor 2-alpha kinase 3 (Homo sapiens), Q9NZJ5; AID 1416, 2008; inhibition, % at 5.6 µM; CHO PERK-DD fusion, SEAP luminescence translation reporter;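 active = inhibition above the mean inhibition of all tested compounds plus 3 SD, set separately per screening campaign, cut at about 2.9% in these data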;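 also: PERK kinase domain activated by AP20187 dimerizer at 100 nM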
Autophagy HCS: autophagy modulators in MEF cells, primary screen, imaging, high-content, MEF GFP-LC3; MEF GFP-LC3 puncta imaging; test concentration mostly 10 µM; calls only at 10 µM (by protocol); 190,000 compounds, 0.98% hits; AID 463193, 2010;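 active = percentage of spot-positive cells more than 3 SD above its plate mean, without a fluorescence outlier flag or 80% toxicity; inconclusive = no clear call, values can overlap the other calls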
Of the large screens only hits and unclear results are named; the others gave an inactive call.

Cc1cc2c3ccccc3ncn2n1	none (no result: Insulin prom inh, Autophagy HCS)
COc1ccc(CNC(=O)C2(c3ccc(Cl)cc3)CC2)cc1	Insulin prom inh 75
COc1ccc(C2=CC(=O)C=CC2=O)cc1	Dynein transport -6.3 (no result: Insulin prom inh, Autophagy HCS)
CCc1ccc(NC(=S)Nc2ccc3[nH]c(=O)[nH]c3c2)cc1	PERK inh 3.0 (no result: Insulin prom inh, Autophagy HCS)
O=C(CCc1ccc(O)cc1)N/N=C/c1coc2ccccc2c1=O	none (no result: Insulin prom inh, Autophagy HCS)
COc1ccc2cc(C(=O)C3CCCN(C(=O)CCc4cnn(C)c4)C3)ccc2c1 (stereo not given)	none (no result: Insulin prom inh)
Cc1cccc(C)c1OCC(O)CN1CCC(CN2C(=O)c3cccc4cccc(c34)C2=O)CC1 (stereo not given)	Autophagy HCS active
O=C(NCC1CCCO1)c1ccc(CSCc2cccc(F)c2)o1 (stereo not given)	none
COc1cc(SC#N)ccc1N=Cc1c(C)[nH]n(-c2ccc(Cl)cc2)c1=O	Autophagy HCS active
Cc1ccc(S(=O)(=O)N(CC(O)CN2C(=O)NC(C)(C)C2=O)c2ccccc2)cc1 (stereo not given)	none
Cc1cc2nnc(SCC(=O)NCc3cccs3)n2c2ccccc12	Autophagy HCS active
CC1CN(C(=O)CCn2c(=O)oc3ccccc32)CC(C)O1 (stereo not given)	Insulin prom up 8.04 (no result: Insulin prom inh)
CN(C)CCOc1nc(-c2ccccc2)nc2c1oc1ccccc12	Autophagy HCS active
CN(C)CCCNc1ccc(S(N)(=O)=O)cc1[N+](=O)[O-]	none
C=CCOC(=O)C1=C(C)NC(SCC(=O)Nc2ccc(C)c(Cl)c2)=C(C#N)C1c1ccco1 (stereo not given)	Autophagy HCS active (no result: Insulin prom inh)
CC(NC(=O)/C(C#N)=C/c1cn[nH]c1-c1ccccc1)c1ccccc1 (stereo not given)	none (no result: Insulin prom inh)
O=[N+]([O-])c1ccc(N2CCN(c3ccc(Cl)nn3)CC2)c(Cl)c1	none
Cc1cccc(-n2c(=O)c3c4c(sc3n3c(=S)[nH]nc23)CCC4)c1	Autophagy HCS active
O=C(CCCN1C(=O)c2ccccc2C1=O)NC1=NCCS1	Autophagy HCS active
Cc1ccccc1OCc1nc(-c2ccc(NC(=O)c3ccc4c(c3)OCO4)cc2)no1	Autophagy HCS active (no result: Insulin prom inh)
COC(=O)c1ccc(COC(=O)CNS(=O)(=O)c2ccc(C)cc2)cc1	Insulin prom inh 73
CNc1ccc(Br)cc(C(=O)/C=C/c2cc(OC)ccc2OC)c1=O	Dynein transport -4.14, Insulin prom up inconclusive
CC(=O)c1sc(NC(=O)c2cc(=O)c3ccccc3o2)nc1C	Autophagy HCS active (no result: Insulin prom inh)
Cc1ccc(Cl)cc1NC(=S)N(CCCN1CCN(C)CC1)Cc1ccco1	none (no result: Insulin prom inh)
O=C(Cc1c(Sc2ccccc2)c2ccccc2n1Cc1ccccc1)NCCO	none
CCOc1ccc(C(=O)NC(=S)Nc2ccccc2N2CCOCC2)cc1Br	none
Cc1ccc(S(=O)(=O)NCCC(=O)N2CCN(Cc3ccccc3)CC2)cc1	none
CCOCCCNc1nc2c(C)cccn2c(=O)c1/C=C1\SC(=S)N(CC(C)C)C1=O	Autophagy HCS active (no result: Insulin prom up)
O=C(Cc1cccs1)NCc1ccncc1	PERK inh 3.0 (no result: Insulin prom inh)
Cc1ccc(Cl)cc1NC(=S)NN	none (no result: Insulin prom inh, Autophagy HCS)
COc1ccc(CNC(=O)COC(=O)c2ccccn2)cc1	none
CC(C)Oc1ccc(C2C(C(=O)c3ccco3)=C(O)C(=O)N2CCCN(C)C)cc1 (stereo not given)	none (no result: Insulin prom up)
Cc1cc2nnc(SCC(=O)NCc3cccs3)n2c(N)n1	none
CCOc1cc(NS(=O)(=O)c2ccc(NC(C)=O)cc2)c(OCC)cc1NC(=O)c1cccs1	none
Cc1ccccc1-n1nc(C(=O)O)cc1-c1ccccc1	PERK inh 3.1
O=C(NCCCN1CCN(c2ccccc2F)CC1)C1CCCN(S(=O)(=O)c2cnc[nH]2)C1 (stereo not given)	Autophagy HCS active (no result: Insulin prom inh)
CN(C)CCOc1ncnc2c1oc1ccccc12	none
O=C(Cn1nnc(-c2ccccc2)n1)N/N=C/c1ccco1	none (no result: Insulin prom inh)
CN(C)/N=C/C=C1\CCC/C(=C\c2ccc(F)c(F)c2)C1=O	Autophagy HCS active (no result: Insulin prom inh)
Cc1ccc(C)c(C(=O)COc2ccc(C)nc2[N+](=O)[O-])c1	Dynein transport -4.3
COc1cc(-c2nnc3n2N=C(c2ccccc2)CS3)cc(OC)c1OC	Autophagy HCS active (no result: Insulin prom inh)
O=C(COC(=O)c1ccc(NS(=O)(=O)c2ccc3c(c2)OCCO3)cc1)NC1CC1	Insulin prom inh 92
CN(CCCNC(=O)C1CCCN(S(=O)(=O)c2cnc[nH]2)C1)c1ccccc1 (stereo not given)	none (no result: Insulin prom inh)
CN(C)CCCN(C(=O)CCc1ccccc1)c1nc2c(F)cccc2s1	none
CN(C)C(CNC(=O)c1ccc(S(=O)(=O)N(C)C)cc1)Cc1ccccc1 (stereo not given)	Autophagy HCS active (no result: Insulin prom inh)
O=C(NCc1ccccc1)C1CCN(S(=O)(=O)c2ccc(Cl)cc2)CC1	none (no result: Insulin prom inh)
Cc1cc2nc(CCN3CCOCC3)n(S(=O)(=O)c3ccc(C(C)(C)C)cc3)c2cc1C	Insulin prom inh 86
COc1ccc(N/C(N)=N/c2nc(CSc3ccc(Cl)cc3)cc(=O)[nH]2)cc1	none (no result: Insulin prom up)
CCCCN1C(=O)Cc2c1nc(N)c1c(N)nc(N(CCC)CCC)c(C#N)c21	Autophagy HCS active (no result: Insulin prom inh)
O=C(NCCCN1CCCC1)c1ccc2c(Cl)c3c(nc2c1)CCCC3	none
CCOc1cccc2cc(-c3nnc(NCc4ccco4)s3)c(=O)oc12	none (no result: Insulin prom inh)
CCN1C(=O)C(CC(=O)Nc2ccc(Br)cc2)N(CCCc2ccccc2)C1=S (stereo not given)	none
NC(=O)c1ccc(N=Cc2ccc([N+](=O)[O-])s2)cc1	Dynein transport -4
CC(C)[C@H](NC(=O)c1ccccc1)C(=O)OCC(=O)N1CCCc2ccccc21	none
OCCN1CCN(CC(O)COc2ccc(C34CC5CC(CC(C5)C3)C4)cc2)CC1 (stereo not given)	Autophagy HCS active
COc1ccccc1N1CCN(S(=O)(=O)Cc2ccccc2Cl)CC1	Insulin prom inh 89
Nc1nc(SCC(=O)NCc2ccc3c(c2)OCO3)n[nH]1	Insulin prom inh 65
C=CC(C)(C)c1cc2cc3ccoc3cc2oc1=O	none
O=C1c2cccc3c(N4CCCCC4)ccc(c23)C(=O)N1c1ccc(Cl)cn1	Autophagy HCS active (no result: Insulin prom up)
CCc1c(C(=O)NC2CCCCC2)[nH]c(C)c1C(C)=O	Insulin prom up 3.85 (no result: Insulin prom inh)
O=C(Nc1ccc2ccccc2c1)c1cnccn1	none
Cc1cc(C)n(/N=C/c2cc([N+](=O)[O-])ccc2O)c(=O)c1	none (no result: Insulin prom inh)
COc1ccc(OC)c(C2=Nn3c(nnc3-c3cc(OC)c(OC)c(OC)c3)SC2)c1	none (no result: Insulin prom inh)
CC(=O)C1=C(C)Nc2ncnn2C1c1ccc(Cl)cc1Cl (stereo not given)	Insulin prom up 3.5 (no result: Insulin prom inh)
COc1ccc(CNCC(O)(c2ccccc2)c2ccc(Cl)cc2)cc1 (stereo not given)	none (no result: Insulin prom inh, Dynein transport)
Cc1cc(C)c(-c2c(O)c3cnn(-c4ccccc4)c3[nH]c2=O)c(C)c1	Insulin prom inh 66.7
C/C(Cn1nnc2ccccc21)=N\NC(=O)c1ccc(Br)cc1	none
CC1=NN(c2ccccc2)C(=O)/C1=C/c1cn(C)c2ccccc12	none (no result: Insulin prom inh, Autophagy HCS)
CCC12CN3CC(CC)(CN(C1)C3c1c(O)ccc3ccccc13)C2=O (stereo not given)	Autophagy HCS active (no result: Insulin prom up)
COc1cccc(N=c2oc3ccc(OC)cc3cc2-c2nc3ccccc3[nH]2)c1	none
